According to ChEMBL document CHEMBL1132709, “Novel cyclopropapyrroloindole derivative (AT-3510) bearing methoxycarbonyl and trifluoromethyl groups” (J Med Chem, 1999):
Converted amounts (≈) assume the structure as drawn.

Tests used:
Mus musculus = assay: In vivo antitumor activity (0.5 mg/Kg) is the measure of tumor growth inhibition of colon 26 murine […] cells.; assay type: functional
In short: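 Colon 26 cells (10^6/mouse) inoculated sc into male CDF1 mice on day 0; drug given iv on day 7. Read-out is percentage tumor growth inhibition versus the untreated group.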

HeLa = assay: Concentration required to inhibit the growth of HeLaS3 human uterine cervix carcinoma cells by 50%; assay type: functional, cell-based
[1] = Ratio between max dose within 10% body weight loss and tumor growth inhibition; assay type: functional
In short: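 Ratio of maximum dose within 10% body weight loss to the dose giving 50% tumor growth inhibition, in sc Colon 26-bearing mice dosed iv.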

P338 = assay: In vitro concentration required to inhibit the growth of […] murine leukemia cells by 50%; assay type: functional, cell-based; conditions: Mus musculus

In the case of `COC(=O)c1c(C(F)(F)F)[nH]c2c(O)cc3c(c12)[C@H](CCl)CN3C(=O)c1cc2cc(NC(=O)c3cc4c(OC)c(OC)c(OC)cc4[nH]3)ccc2[nH]1`, the TGI (Mus musculus) is reported as 95% and the IC50 (HeLa) is reported as 0.94 ng/mL (≈ 1.27 nM).

Work on `COC(=O)c1c(C(F)(F)F)[nH]c2c(OC(=O)N3CCN(C)CC3)cc3c(c12)[C@H](CBr)CN3C(=O)c1cc2cc(OC)c(OC)c(OC)c2[nH]1` yielded a Ratio [1] of 11.7.

`COC(=O)c1c(C(F)(F)F)[nH]c2c1[C@@]13C[C@@H]1CN(C(=O)c1cc4cc(NC(=O)c5cc6ccccc6o5)ccc4[nH]1)C3=CC2=O` showed a Ratio [1] of 4.3.

In the case of `COC(=O)c1c(C(F)(F)F)[nH]c2c(O)cc3c(c12)[C@H](CCl)CN3C(=O)c1cc2cc(NC(=O)c3cc4cccc(OC)c4o3)ccc2[nH]1` (racemic), the TGI (Mus musculus) is reported as 96% and the IC50 (HeLa) is reported as 0.51 ng/mL (≈ 0.749 nM).

In the case of `COC(=O)c1c(C(F)(F)F)[nH]c2c(O)cc3c(c12)[C@H](CCl)CN3C(=O)c1cc2cc(NC(=O)c3ccc4ccccc4c3)ccc2[nH]1` (racemic), the TGI (Mus musculus) is reported as 84% and the IC50 (HeLa) is reported as 0.22 ng/mL (≈ 0.333 nM).

`COC(=O)c1c(C(F)(F)F)[nH]c2c1[C@@]13C[C@@H]1CN(C(=O)c1cc4cc(NC(=O)c5cc6ccccc6o5)ccc4[nH]1)C3=CC2=O` (racemic) showed an IC50 (P338) of 0.53 ng/mL (≈ 0.862 nM).

`COC(=O)c1c(C(F)(F)F)[nH]c2c(O)cc3c(c12)[C@H](CCl)CN3C(=O)c1cc2cc(NC(=O)c3cc4c(OC)cccc4o3)ccc2[nH]1` (racemic) gave a TGI (Mus musculus) of 83% and an IC50 (HeLa) of 0.87 ng/mL (≈ 1.28 nM).

With `COC(=O)c1c(C(F)(F)F)[nH]c2c(O)cc3c(c12)[C@H](CCl)CN3C(=O)c1cc2cc(OC)c(OC)c(OC)c2[nH]1` (racemic) the IC50 (HeLa) was 0.25 ng/mL (≈ 0.43 nM).

In the case of `COC(=O)c1c(C(F)(F)F)[nH]c2c(O)cc3c(c12)[C@H](CCl)CN3C(=O)c1cc2cc(NC(=O)c3cnc4ccccc4c3)ccc2[nH]1` (racemic), the TGI (Mus musculus) is reported as 84% and the IC50 (HeLa) is reported as 1.5 ng/mL (≈ 2.27 nM).

`COC(=O)c1c(C(F)(F)F)[nH]c2c(O)cc3c(c12)[C@H](CCl)CN3C(=O)c1cc2cc(NC(=O)c3cc4ccc(OC)cc4o3)ccc2[nH]1` (racemic) showed a TGI (Mus musculus) of 94% and an IC50 (HeLa) of 0.12 ng/mL (≈ 0.176 nM).

`COC(=O)c1[nH]c2c(c1C(=O)OC)[C@@]13C[C@@H]1CN(C(=O)c1cc4cc(NC(=O)c5cc6ccccc6o5)ccc4[nH]1)C3=CC2=O` (racemic) showed an IC50 (P338) of 0.66 ng/mL (≈ 1.09 nM).

`COC(=O)c1c(C(F)(F)F)[nH]c2c1[C@@]13C[C@@H]1CN(C(=O)c1cc4cc(OC)c(OC)c(OC)c4[nH]1)C3=CC2=O` (racemic) showed an IC50 (P338) of 0.24 ng/mL (≈ 0.44 nM).

For `COC(=O)c1c(C(F)(F)F)[nH]c2c(O)cc3c(c12)[C@H](CCl)CN3C(=O)c1cc2cc(OC)c(OC)c(OC)c2o1` (racemic), the TGI (Mus musculus) was 75% and the IC50 (HeLa) was 0.12 ng/mL (≈ 0.206 nM).

`COC(=O)c1c(C(F)(F)F)[nH]c2c(O)cc3c(c12)[C@H](CCl)CN3C(=O)c1cc2c(OC)c(OC)c(OC)cc2[nH]1` (racemic) gave an IC50 (HeLa) of 32 ng/mL (≈ 55 nM).

`COC(=O)c1c(C(F)(F)F)[nH]c2c(O)cc3c(c12)[C@H](CCl)CN3C(=O)c1cc2cc(NC(=O)c3cc4cc(OC)ccc4o3)ccc2[nH]1` (racemic) gave a TGI (Mus musculus) of 94% and an IC50 (HeLa) of 0.064 ng/mL (≈ 0.094 nM).

For `COC(=O)c1c(C(F)(F)F)[nH]c2c(O)cc3c(c12)[C@H](CCl)CN3C(=O)c1cc2cc(NC(=O)c3cc4ccccc4o3)ccc2[nH]1` (racemic), the TGI (Mus musculus) was 85% and the IC50 (HeLa) was 0.53 ng/mL (≈ 0.814 nM).

For `COC(=O)c1c(C)[nH]c2c1[C@@]13C[C@@H]1CN(C(=O)c1cc4cc(OC)c(OC)c(OC)c4[nH]1)C3=CC2=O` (racemic), the IC50 (P338) was 0.34 ng/mL (≈ 0.692 nM).

Work on `COC(=O)c1c(C(F)(F)F)[nH]c2c1[C@@]13C[C@@H]1CN(C(=O)c1cc4cc(OC)ccc4[nH]1)C3=CC2=O` (racemic) yielded an IC50 (P338) of 0.23 ng/mL (≈ 0.474 nM).

`COC(=O)c1[nH]c2c(c1C(=O)OC)[C@@]13C[C@@H]1CN(C(=O)c1cc4cc(NC(=O)c5cc6ccccc6[nH]5)ccc4[nH]1)C3=CC2=O` (racemic) showed an IC50 (P338) of 0.31 ng/mL (≈ 0.514 nM).
